test system: not listed separately; test: Ratio of kinact (rate constant of inactivation) to that of KI (inhibition constant) indicates efficacy of irreversible inhibition.

K inact/Ki	SMILES
0.35 10e4 M-1 s-1	CCCCCCCCCc1cc(=O)c2cc(OS(N)(=O)=O)ccc2o1

test system: not listed separately; test: Rate constant of inactivation

SMILES	kinact
NS(=O)(=O)Oc1ccc2c(c1)C(=O)CC(C13CC4CC(CC(C4)C1)C3)O2 (centres undefined)	0.017 s⁻¹
NS(=O)(=O)Oc1ccc2c(=O)cc(C3CCCCC3)oc2c1	0.02 s⁻¹
NS(=O)(=O)Oc1ccc2oc(C3C4CC5CC3CC5C4)cc(=O)c2c1 (centres undefined)	0.042 s⁻¹
NS(=O)(=O)Oc1ccc2oc(C3CCCCC3)cc(=O)c2c1	0.035 s⁻¹
NS(=O)(=O)Oc1ccc2c(c1)CCC(C1CCCCC1)O2 (centres undefined)	0.016 s⁻¹
CCCCCC12CCC(c3cc(=O)c4cc(OS(N)(=O)=O)ccc4o3)(CC1)CC2	0.074 s⁻¹

The next lines start with the values.

kinact	SMILES
0.04 s⁻¹	NS(=O)(=O)Oc1ccc2oc(C3CCCCCCCCCCC3)cc(=O)c2c1
0.07 s⁻¹	CC(C)(C)c1cc(=O)c2cc(OS(N)(=O)=O)ccc2o1
0.07 s⁻¹	NS(=O)(=O)Oc1ccc2c(=O)c(C3CCCCC3)coc2c1
0.006 s⁻¹	CCCCCCCCCc1cc(=O)c2cc(OS(N)(=O)=O)ccc2o1
0.115 s⁻¹	NS(=O)(=O)Oc1ccc2sc(C34CC5CC(CC(C5)C3)C4)cc(=O)c2c1
0.018 s⁻¹	NS(=O)(=O)Oc1ccc2c(c1)C(O)CC(C1CCCCC1)O2 (centres undefined)
0.011 s⁻¹	NS(=O)(=O)Oc1ccc2oc(C3CCCC3)cc(=O)c2c1

molecular target: T1, Steryl-sulfatase (Homo sapiens, UniProt P08842); test: Inhibitory activity against purified human steroid sulfatase (STS)
T1 sequence (P08842 whole entry): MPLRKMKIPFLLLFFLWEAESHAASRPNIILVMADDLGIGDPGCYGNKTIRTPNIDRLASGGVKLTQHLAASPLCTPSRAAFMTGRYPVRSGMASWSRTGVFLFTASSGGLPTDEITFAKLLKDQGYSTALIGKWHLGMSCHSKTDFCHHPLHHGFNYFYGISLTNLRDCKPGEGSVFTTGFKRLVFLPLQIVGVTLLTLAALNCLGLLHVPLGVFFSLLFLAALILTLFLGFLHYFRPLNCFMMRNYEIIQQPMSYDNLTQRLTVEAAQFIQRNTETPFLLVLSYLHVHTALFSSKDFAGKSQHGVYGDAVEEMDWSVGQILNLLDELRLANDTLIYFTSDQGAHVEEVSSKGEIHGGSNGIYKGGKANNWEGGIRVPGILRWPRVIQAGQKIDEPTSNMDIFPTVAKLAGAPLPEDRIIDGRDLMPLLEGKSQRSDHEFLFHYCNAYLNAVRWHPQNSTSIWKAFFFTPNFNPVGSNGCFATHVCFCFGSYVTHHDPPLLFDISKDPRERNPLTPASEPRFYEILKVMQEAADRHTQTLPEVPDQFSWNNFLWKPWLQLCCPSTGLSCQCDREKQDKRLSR
Method in brief: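 Human STS from stably transfected recombinant CHO cells, microsomal fraction solubilized in Triton X-100 and purified by chromatography to >95%. Enzyme (0.6 units) mixed with 4-MUS, 0.75 mM before mixing, in 0.1 M Tris-HCl pH 7.5, 0.1% Triton. Compounds at graded concentrations from ethanol stocks (final ethanol ≤2%). Incubation 60 min, 37 °C. Stopped with 0.2 M NaOH. Fluorescence ex 355/em 448 nm. IC50 from nonlinear regression; mean of triplicates.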

SMILES	IC50
NS(=O)(=O)Oc1ccc2c(c1)C(=O)CC(C13CC4CC(CC(C4)C1)C3)O2 (centres undefined)	140 nM
NS(=O)(=O)Oc1ccc2oc(CCc3ccccc3)cc(=O)c2c1	190 nM
NS(=O)(=O)Oc1ccc2oc(Cc3ccccc3)cc(=O)c2c1	1620 nM
NS(=O)(=O)Oc1ccc2c(=O)cc(C3CCCCC3)oc2c1	6330 nM
NS(=O)(=O)Oc1ccc2oc(/C=C/c3ccccc3)cc(=O)c2c1	1620 nM
CC1(C)C(c2cc(=O)c3cc(OS(N)(=O)=O)ccc3o2)C1(C)C	45 nM
NS(=O)(=O)Oc1ccc2oc(-c3ccccc3)cc(=O)c2c1	672 nM
CCCc1cc(=O)c2ccc(OS(N)(=O)=O)cc2o1	> 100000 nM
NS(=O)(=O)Oc1ccc2oc(C3C4CC5CC3CC5C4)cc(=O)c2c1 (centres undefined)	11 nM
CCCCCCCCC(C)(C)c1cc(=O)c2cc(OS(N)(=O)=O)ccc2o1	78 nM
NS(=O)(=O)Oc1ccc2oc(C3CCCCC3)cc(=O)c2c1	62 nM
NS(=O)(=O)Oc1ccc2c(c1)CCC(C1CCCCC1)O2 (centres undefined)	11200 nM
CCCCCC12CCC(c3cc(=O)c4cc(OS(N)(=O)=O)ccc4o3)(CC1)CC2	11 nM

Continued, values first:

IC50	SMILES
280 nM	NS(=O)(=O)Oc1ccc2c(c1)C(=O)CC(C1CCCCC1)O2 (centres undefined)
62 nM	NS(=O)(=O)Oc1ccc2sc(-c3ccccc3)cc(=O)c2c1
5.6 nM	CC(C)(C)c1cc(=O)c2cc(OS(N)(=O)=O)ccc2s1
722 nM	CCCc1cc(=O)c2cc(OS(N)(=O)=O)ccc2o1
45 nM	NS(=O)(=O)Oc1ccc2oc(C3CCCCCCCCCCC3)cc(=O)c2c1
2580 nM	NS(=O)(=O)Oc1ccc2c(c1)C(=O)CC(c1ccccc1)O2 (centres undefined)
22 nM	CC(C)(C)c1cc(=O)c2cc(OS(N)(=O)=O)ccc2o1
50 nM	NS(=O)(=O)Oc1ccc2c(=O)c(C3CCCCC3)coc2c1
437 nM	NS(=O)(=O)Oc1ccc2c(=O)c(-c3ccccc3)coc2c1
403 nM	CCCCCCCCCc1cc(=O)c2cc(OS(N)(=O)=O)ccc2o1
291 nM	NS(=O)(=O)Oc1ccc2c(c1)C(O)CC(C13CC4CC(CC(C4)C1)C3)O2 (centres undefined)
0.34 nM	NS(=O)(=O)Oc1ccc2sc(C34CC5CC(CC(C5)C3)C4)cc(=O)c2c1
24300 nM	NS(=O)(=O)Oc1ccc2c(c1)C(O)CC(C1CCCCC1)O2 (centres undefined)
134 nM	NS(=O)(=O)Oc1ccc2oc(C3CCCC3)cc(=O)c2c1

molecular target: not listed separately; test: Inhibition constant as dissociation constant of the noncovalent (STS) enzyme-inhibitor complex; format: ADME
Method in brief: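 Human placental microsomes (about 10 mg/mL protein) preincubated with inhibitor dilutions in 0.1 M Tris-HCl pH 7.5 for 1-20 min. Free inhibitor removed with dextran-coated charcoal. Residual activity measured in the supernatant with 4-MUS (1.5 mM before mixing), 20 min at 37 °C, stopped with NaOH, ex 355/em 460 nm. kapp from double-exponential fits. KI and kinact from a double-reciprocal plot of kapp against inhibitor concentration.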

SMILES	Ki
NS(=O)(=O)Oc1ccc2c(c1)C(=O)CC(C13CC4CC(CC(C4)C1)C3)O2 (centres undefined)	1860 nM
NS(=O)(=O)Oc1ccc2c(=O)cc(C3CCCCC3)oc2c1	24000 nM
NS(=O)(=O)Oc1ccc2oc(C3C4CC5CC3CC5C4)cc(=O)c2c1 (centres undefined)	220 nM
NS(=O)(=O)Oc1ccc2oc(C3CCCCC3)cc(=O)c2c1	1000 nM
NS(=O)(=O)Oc1ccc2c(c1)CCC(C1CCCCC1)O2 (centres undefined)	32000 nM
CCCCCC12CCC(c3cc(=O)c4cc(OS(N)(=O)=O)ccc4o3)(CC1)CC2	500 nM

Next, values leading:

Ki	SMILES
1100 nM	NS(=O)(=O)Oc1ccc2oc(C3CCCCCCCCCCC3)cc(=O)c2c1
900 nM	CC(C)(C)c1cc(=O)c2cc(OS(N)(=O)=O)ccc2o1
1200 nM	NS(=O)(=O)Oc1ccc2c(=O)c(C3CCCCC3)coc2c1
1700 nM	CCCCCCCCCc1cc(=O)c2cc(OS(N)(=O)=O)ccc2o1
210 nM	NS(=O)(=O)Oc1ccc2sc(C34CC5CC(CC(C5)C3)C4)cc(=O)c2c1
53700 nM	NS(=O)(=O)Oc1ccc2c(c1)C(O)CC(C1CCCCC1)O2 (centres undefined)
730 nM	NS(=O)(=O)Oc1ccc2oc(C3CCCC3)cc(=O)c2c1
